Laboratory results as given in ChEMBL document CHEMBL2016554, “Synthesis, biological evaluation and molecular docking studies of 1,3,4-oxadiazole derivatives as potential immunosuppressive agents” (Bioorg Med Chem, 2012).

Columns and labels:
[1] = Inhibition of N-terminal His-tagged bovine PI3Kgamma expressed in Sf21 cells using L-alpha-phosphatidylinositol substrate by TLC based phosphor imaging; design: species or system Bos taurus
[2] = target: T1, Phosphatidylinositol 4,5-bisphosphate 3-kinase catalytic subunit delta isoform (Homo sapiens, UniProt O00329); experiment: Inhibition of PI3Kdelta expressed in cells co-expressing N-terminal His-tagged human p85a using L-alpha-phosphatidylinositol substrate by TLC based phosphor imaging; format: cell-based
T1 sequence (O00329 whole entry): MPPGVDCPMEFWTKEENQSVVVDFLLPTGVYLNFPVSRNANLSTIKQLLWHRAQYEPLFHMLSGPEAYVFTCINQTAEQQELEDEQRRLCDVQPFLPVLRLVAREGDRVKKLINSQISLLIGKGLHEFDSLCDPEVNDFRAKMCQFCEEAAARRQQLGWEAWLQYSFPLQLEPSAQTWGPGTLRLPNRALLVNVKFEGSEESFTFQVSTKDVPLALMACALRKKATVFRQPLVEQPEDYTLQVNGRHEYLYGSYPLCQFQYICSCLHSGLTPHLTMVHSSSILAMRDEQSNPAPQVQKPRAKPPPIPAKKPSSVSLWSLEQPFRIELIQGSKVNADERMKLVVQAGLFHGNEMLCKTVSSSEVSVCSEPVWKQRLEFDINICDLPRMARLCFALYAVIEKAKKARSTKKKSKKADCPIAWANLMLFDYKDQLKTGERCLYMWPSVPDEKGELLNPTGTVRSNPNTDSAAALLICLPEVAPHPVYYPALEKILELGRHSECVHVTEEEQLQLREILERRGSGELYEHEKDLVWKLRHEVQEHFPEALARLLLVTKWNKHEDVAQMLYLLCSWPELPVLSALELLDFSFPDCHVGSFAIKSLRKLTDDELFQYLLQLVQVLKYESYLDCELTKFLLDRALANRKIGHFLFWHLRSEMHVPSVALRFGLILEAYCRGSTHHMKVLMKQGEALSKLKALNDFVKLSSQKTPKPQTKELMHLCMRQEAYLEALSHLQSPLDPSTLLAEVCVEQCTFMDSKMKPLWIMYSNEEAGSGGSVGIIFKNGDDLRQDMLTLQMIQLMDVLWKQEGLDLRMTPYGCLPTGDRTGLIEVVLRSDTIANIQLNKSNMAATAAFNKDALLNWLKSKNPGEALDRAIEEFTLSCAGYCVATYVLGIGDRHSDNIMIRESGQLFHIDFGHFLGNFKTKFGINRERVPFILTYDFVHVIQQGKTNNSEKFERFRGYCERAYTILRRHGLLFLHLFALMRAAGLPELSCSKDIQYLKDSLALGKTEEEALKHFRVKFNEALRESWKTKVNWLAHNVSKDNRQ

[3] = target: Phosphatidylinositol 4,5-bisphosphate 3-kinase catalytic subunit beta isoform (Homo sapiens, UniProt P42338); experiment: Inhibition of human wild type PI3Kbeta expressed in Sf21 cells co-expressing N-terminal His-tagged human p85a using L-alpha-phosphatidylinositol substrate by TLC based phosphor imaging
[4] = Immunosuppressive activity in BALB/c mouse lymph node cells assessed as inhibition of concanavalin A-stimulated cell proliferation at 1 uM administered 24 hrs post concanavalin A stimulation and measured 72 hrs after compound dosing by MTT assay; format: functional
Outline: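 BALB/c mouse lymph node cells, 5 × 10^5 per well, stimulated with 5 µg/mL ConA for 24 h, then left untreated or given compound at 1 µM for 72 h. MTT added 4 h before the end, formazan dissolved in DMSO, OD570 read. Inhibition = (control OD570 − compound OD570)/control OD570 × 100, with untreated cells as control. Values are means of three experiments.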

[5] = target: Phosphatidylinositol 4,5-bisphosphate 3-kinase catalytic subunit alpha isoform (Mus musculus, UniProt P42337); experiment: Inhibition of mouse wild type PI3Kalpha expressed in Sf21 cells co-expressing N-terminal His-tagged human p85a using L-alpha-phosphatidylinositol substrate by TLC based phosphor imaging
[6] = Cytotoxicity against BALB/c mouse lymph node cells at 10 uM after 24 hrs MTT assay
[7] = tested on: Mus musculus; experiment: Induction of apoptosis in BALB/c mouse concanavalin A-stimulated lymph node cells assessed as late apoptotic cells administered 24 hrs post concanavalin A stimulation and measured 24 hrs after by Annexin-V-FITC/propidium iodide staining based flow cytometry; format: functional
[8] = Induction of apoptosis in BALB/c mouse concanavalin A-stimulated lymph node cells assessed as late apoptotic cells at 1 uM administered 24 hrs post concanavalin A stimulation and measured 24 hrs after by Annexin-V-FITC/propidium iodide staining based flow cytometry (reference value: 17.49 %); format: functional
[9] = Induction of apoptosis in BALB/c mouse concanavalin A-stimulated lymph node cells assessed as late apoptotic cells at 4 uM administered 24 hrs post concanavalin A stimulation and measured 24 hrs after by Annexin-V-FITC/propidium iodide staining based flow cytometry (reference value: 17.49 %); format: functional
[10] = Induction of apoptosis in BALB/c mouse concanavalin A-stimulated lymph node cells assessed as early apoptotic cells at 4 uM administered 24 hrs post concanavalin A stimulation and measured 24 hrs after by Annexin-V-FITC/propidium iodide staining based flow cytometry (reference value: 4.52 %); format: functional
[11] = Induction of apoptosis in BALB/c mouse concanavalin A-stimulated lymph node cells assessed as early apoptotic cells at 16 uM administered 24 hrs post concanavalin A stimulation and measured 24 hrs after by Annexin-V-FITC/propidium iodide staining based flow cytometry (reference value: 4.52 %); format: functional
[12] = Induction of apoptosis in BALB/c mouse concanavalin A-stimulated lymph node cells assessed as early apoptotic cells at 1 uM administered 24 hrs post concanavalin A stimulation and measured 24 hrs after by Annexin-V-FITC/propidium iodide staining based flow cytometry (reference value: 4.52 %); format: functional
[13] = Induction of apoptosis in BALB/c mouse concanavalin A-stimulated lymph node cells assessed as late apoptotic cells at 16 uM administered 24 hrs post concanavalin A stimulation and measured 24 hrs after by Annexin-V-FITC/propidium iodide staining based flow cytometry (reference value: 17.49 %); format: functional

Sequence of Phosphatidylinositol 4,5-bisphosphate 3-kinase catalytic subunit alpha isoform (P42337 whole entry, canonical isoform): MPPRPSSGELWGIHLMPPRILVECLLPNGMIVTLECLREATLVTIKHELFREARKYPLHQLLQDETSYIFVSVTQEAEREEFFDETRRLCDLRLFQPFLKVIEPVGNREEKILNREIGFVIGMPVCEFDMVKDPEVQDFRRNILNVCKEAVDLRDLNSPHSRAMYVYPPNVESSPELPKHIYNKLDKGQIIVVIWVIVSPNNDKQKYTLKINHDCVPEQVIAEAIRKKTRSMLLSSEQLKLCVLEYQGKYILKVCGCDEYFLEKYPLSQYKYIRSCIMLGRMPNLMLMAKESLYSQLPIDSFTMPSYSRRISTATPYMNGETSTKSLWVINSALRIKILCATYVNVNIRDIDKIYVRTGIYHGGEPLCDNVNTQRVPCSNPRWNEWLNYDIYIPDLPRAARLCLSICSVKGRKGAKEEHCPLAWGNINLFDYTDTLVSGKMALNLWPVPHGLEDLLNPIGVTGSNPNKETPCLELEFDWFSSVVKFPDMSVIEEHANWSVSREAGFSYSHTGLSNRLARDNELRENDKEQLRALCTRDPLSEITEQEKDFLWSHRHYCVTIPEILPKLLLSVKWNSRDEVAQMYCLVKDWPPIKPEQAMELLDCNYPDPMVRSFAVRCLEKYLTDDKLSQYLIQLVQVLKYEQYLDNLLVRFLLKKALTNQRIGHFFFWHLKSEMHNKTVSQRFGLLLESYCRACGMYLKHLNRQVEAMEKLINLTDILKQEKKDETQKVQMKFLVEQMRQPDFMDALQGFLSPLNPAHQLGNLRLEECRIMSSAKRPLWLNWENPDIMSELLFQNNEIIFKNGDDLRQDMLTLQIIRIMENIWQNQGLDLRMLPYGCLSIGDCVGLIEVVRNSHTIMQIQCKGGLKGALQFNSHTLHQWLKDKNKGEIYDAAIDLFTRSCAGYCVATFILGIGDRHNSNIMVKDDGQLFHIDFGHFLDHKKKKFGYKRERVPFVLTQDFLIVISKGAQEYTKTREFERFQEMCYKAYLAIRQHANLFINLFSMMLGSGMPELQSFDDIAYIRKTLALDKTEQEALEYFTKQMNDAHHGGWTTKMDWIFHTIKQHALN
Sequence of Phosphatidylinositol 4,5-bisphosphate 3-kinase catalytic subunit beta isoform (P42338 whole entry, canonical isoform): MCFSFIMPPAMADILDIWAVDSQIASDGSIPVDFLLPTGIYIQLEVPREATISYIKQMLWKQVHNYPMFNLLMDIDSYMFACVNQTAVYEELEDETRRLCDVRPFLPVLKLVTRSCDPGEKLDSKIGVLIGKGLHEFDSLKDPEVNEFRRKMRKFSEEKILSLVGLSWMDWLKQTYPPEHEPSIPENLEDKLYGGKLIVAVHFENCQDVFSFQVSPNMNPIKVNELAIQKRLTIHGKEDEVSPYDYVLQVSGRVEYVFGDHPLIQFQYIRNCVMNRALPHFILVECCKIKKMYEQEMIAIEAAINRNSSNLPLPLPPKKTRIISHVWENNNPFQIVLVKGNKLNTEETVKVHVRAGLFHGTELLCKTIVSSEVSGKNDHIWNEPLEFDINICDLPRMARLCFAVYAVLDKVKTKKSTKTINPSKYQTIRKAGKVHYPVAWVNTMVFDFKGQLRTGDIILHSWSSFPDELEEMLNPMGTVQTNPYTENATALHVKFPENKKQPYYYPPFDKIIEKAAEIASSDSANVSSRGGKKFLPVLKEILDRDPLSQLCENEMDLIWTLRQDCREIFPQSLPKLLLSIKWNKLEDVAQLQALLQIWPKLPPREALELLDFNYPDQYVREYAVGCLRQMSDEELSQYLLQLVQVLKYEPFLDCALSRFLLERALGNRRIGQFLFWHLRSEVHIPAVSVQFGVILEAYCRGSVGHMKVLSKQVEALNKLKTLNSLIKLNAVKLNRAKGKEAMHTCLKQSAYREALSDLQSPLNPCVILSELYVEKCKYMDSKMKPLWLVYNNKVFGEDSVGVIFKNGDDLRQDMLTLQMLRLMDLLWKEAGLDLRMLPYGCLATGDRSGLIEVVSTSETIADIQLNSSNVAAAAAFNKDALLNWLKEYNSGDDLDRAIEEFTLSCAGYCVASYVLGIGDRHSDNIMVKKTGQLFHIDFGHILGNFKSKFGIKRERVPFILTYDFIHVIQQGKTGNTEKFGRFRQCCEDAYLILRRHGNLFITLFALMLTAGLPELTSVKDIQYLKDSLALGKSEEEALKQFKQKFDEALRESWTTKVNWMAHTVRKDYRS

Row | SMILES | inhibition (INH) [4] [%] | OD [6] | other results
1 | COc1ccc(-c2nnc(SCc3ccc(F)cc3)o2)c(O)c1 | 29.32 | 0.87 | IC50 [1]: 0.98 µM; IC50 [2]: 11.5 µM; IC50 [3]: > 100 µM; IC50 [5]: 31.2 µM
2 | COc1ccc(-c2nnc(SCc3cccc(C)c3)o2)c(O)c1 | 16.28 | 1.12 | –
3 | Cc1ccc(-c2nnc(SCc3ccc(F)cc3)o2)c(O)c1 | 4.5 | 0.82 | –
4 | COc1ccc(C(=O)O)c(O)c1 [4-METHOXYSALICYLIC ACID] | 7.34 | – | –
5 | COc1ccc(CSc2nnc(-c3ccc(C)cc3O)o2)cc1 | 13.67 | 0.83 | –
6 | Cc1ccc(-c2nnc(SCc3cccc([N+](=O)[O-])c3)o2)c(O)c1 | -4.36 | 0.81 | –
7 | COc1cccc(CSc2nnc(-c3ccc(C)cc3O)o2)c1 | 20.59 | 0.87 | IC50 [1]: 2.59 µM; IC50 [2]: > 100 µM; IC50 [3]: 13.6 µM; IC50 [5]: 1.97 µM
8 | Cc1ccc(-c2nnc(SCc3ccccc3F)o2)c(O)c1 | -6.92 | 0.82 | –
9 | Cc1ccc(-c2nnc(SCc3cccc(Cl)c3)o2)c(O)c1 | -0.72 | 0.7 | –
10 | COc1ccc(-c2nnc(SCc3ccccc3)o2)c(O)c1 | 4.5 | 0.81 | –
11 | O=c1cc(N2CCOCC2)oc2c(-c3ccccc3)cccc12 [LY-294002] | – | – | IC50 [2]: 0.57 µM
12 | Cc1ccc(-c2nnc(SCc3ccc(Cl)cc3)o2)c(O)c1 | 13.4 | 0.75 | –
13 | Cc1cccc(CSc2nnc(-c3ccc(C)cc3O)o2)c1 | 5.22 | 0.8 | –
14 | COc1cccc(CSc2nnc(-c3ccc(OC)cc3O)o2)c1 | 11.06 | 0.71 | –
15 | C/C=C/C[C@@H](C)[C@@H](O)[C@H]1C(=O)N[C@@H](CC)C(=O)N(C)CC(=O)N(C)[C@@H](CC(C)C)C(=O)N[C@@H](C(C)C)C(=O)N(C)[C@@H](CC(C)C)C(=O)N[C@@H](C)C(=O)N[C@H](C)C(=O)N(C)[C@@H](CC(C)C)C(=O)N(C)[C@@H](CC(C)C)C(=O)N(C)[C@@H](C(C)C)C(=O)N1C [CYCLOSPORINE] | 69.77 | – | –
16 | Cc1ccc(-c2nnc(SCc3ccc([N+](=O)[O-])cc3)o2)c(O)c1 | 38.76 | 0.89 | IC50 [1]: 0.31 µM; IC50 [2]: 25.6 µM; Activity [7]: Dose-dependent effect; IC50 [3]: > 100 µM; Activity [8]: 26.59%; Activity [9]: 27.4%; Activity [10]: 6.69%; IC50 [5]: 54.9 µM; Activity [11]: 2.16%; Activity [12]: 6.26%; Activity [13]: 96.35%
17 | COc1ccc(-c2nnc(SCc3ccc(Cl)cc3)o2)c(O)c1 | 11.96 | 0.87 | –
18 | COc1ccc(-c2nnc(SCc3ccccc3[N+](=O)[O-])o2)c(O)c1 | 3.96 | 0.91 | –
19 | Cc1ccc(-c2nnc(SCc3ccccc3[N+](=O)[O-])o2)c(O)c1 | 11.42 | 0.74 | –
20 | Cc1ccc(-c2nnc(SCc3ccccc3)o2)c(O)c1 | 9.08 | 0.86 | –
21 | Cc1ccc(CSc2nnc(-c3ccc(C)cc3O)o2)cc1 | 11.42 | 0.65 | –
22 | COc1ccc(-c2nnc(SCc3ccccc3Cl)o2)c(O)c1 | 17.36 | 0.89 | –
23 | COc1ccc(-c2nnc(SCc3cccc(Cl)c3)o2)c(O)c1 | 22.03 | 0.9 | IC50 [1]: 1.87 µM; IC50 [2]: > 100 µM; IC50 [3]: 43.7 µM; IC50 [5]: 15.4 µM
24 | COc1ccc(-c2nnc(SCc3ccccc3F)o2)c(O)c1 | 34.35 | 0.79 | IC50 [1]: 0.59 µM; IC50 [2]: 19 µM; IC50 [3]: 51.8 µM; IC50 [5]: 33.9 µM
25 | COc1ccc(-c2nnc(SCc3ccc([N+](=O)[O-])cc3)o2)c(O)c1 | 14.39 | 0.83 | –
26 | Cc1ccc(C(=O)O)c(O)c1 | 3.52 | – | –
27 | COc1ccc(CSc2nnc(-c3ccc(OC)cc3O)o2)cc1 | 11.33 | 0.75 | –
28 | COc1ccc(-c2nnc(SCc3ccc(C)cc3)o2)c(O)c1 | 6.29 | 0.9 | –
29 | Cc1ccc(-c2nnc(SCc3ccccc3Cl)o2)c(O)c1 | 8.99 | 0.79 | –
30 | COc1ccc(-c2nnc(SCc3cccc([N+](=O)[O-])c3)o2)c(O)c1 | 19.33 | 0.86 | IC50 [1]: 2.47 µM; IC50 [2]: 29.7 µM; IC50 [3]: > 100 µM; IC50 [5]: 17.9 µM
